According to ChEMBL document CHEMBL1153939, “Novel antagonists of serotonin-4 receptors: synthesis and biological evaluation of pyrrolothienopyrazines” (Bioorg Med Chem, 2009):
Activity calls are given as the source filed them.

Experiments:
[1] = target: Alpha-2B adrenergic receptor (Homo sapiens, UniProt P18089); experiment: Displacement of [3H]RX821002 form human recombinant alpha2B adrenergic receptor
[2] = target: 5-hydroxytryptamine receptor 4 (Mus musculus) (UniProt P97288); experiment: Agonist activity at mouse 5HT4a receptor expressed in african green monkey COS7 cells assessed as cAMP release relative to serotonin; type: functional, cell-based; conditions: COS-7
Chain of 5-hydroxytryptamine receptor 4 (Mus musculus) (P97288 whole entry): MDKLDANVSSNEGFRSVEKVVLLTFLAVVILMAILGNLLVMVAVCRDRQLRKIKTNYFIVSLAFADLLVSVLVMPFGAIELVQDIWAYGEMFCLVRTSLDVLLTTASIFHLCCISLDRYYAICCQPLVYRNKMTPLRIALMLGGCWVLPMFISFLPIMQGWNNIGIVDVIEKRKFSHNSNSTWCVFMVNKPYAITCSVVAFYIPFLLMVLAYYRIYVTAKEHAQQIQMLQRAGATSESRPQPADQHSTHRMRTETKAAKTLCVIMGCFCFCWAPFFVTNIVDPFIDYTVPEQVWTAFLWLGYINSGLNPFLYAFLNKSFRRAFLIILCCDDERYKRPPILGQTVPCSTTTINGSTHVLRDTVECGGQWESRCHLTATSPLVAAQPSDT
How it was run: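 Mouse 5-HT4(a) receptor transfected by electroporation into COS-7 cells (560 fmol/mg protein). Cells labelled 2 h at 37 °C with [3H]adenine, then exposed to increasing concentrations of test agent in 0.75 mM IBMX and 0.1 µM forskolin. cAMP measured as [3H]ATP→[3H]cAMP conversion after Dowex/alumina separation. Expressed as % of maximal 5-HT stimulation over basal. Mean of four independent experiments.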

[3] = system: Mus musculus; experiment: Analgesic activity in NMRI mouse assessed as reaction time taken to lick fore paw at 0.01 to 1 mg/kg, ip by hot plate test; type: functional, organism-based
How it was run: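 Male NMRI mice (20–24 g), 10 per group, each pre-screened twice on a 55 °C plate (response required within 4–12 s). Compound given ip in saline (10 mL/kg) at 0.01, 0.1 and 1 mg/kg. Time to forepaw licking recorded 15 and 30 min post-injection; 30 s cutoff. ANOVA + Fisher PLSD.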

[4] = target: T1, 5-hydroxytryptamine receptor 3A (Homo sapiens, UniProt P46098); experiment: Displacement of [3H]granisetron from human recombinant 5HT3 receptor
T1 sequence (P46098 whole entry): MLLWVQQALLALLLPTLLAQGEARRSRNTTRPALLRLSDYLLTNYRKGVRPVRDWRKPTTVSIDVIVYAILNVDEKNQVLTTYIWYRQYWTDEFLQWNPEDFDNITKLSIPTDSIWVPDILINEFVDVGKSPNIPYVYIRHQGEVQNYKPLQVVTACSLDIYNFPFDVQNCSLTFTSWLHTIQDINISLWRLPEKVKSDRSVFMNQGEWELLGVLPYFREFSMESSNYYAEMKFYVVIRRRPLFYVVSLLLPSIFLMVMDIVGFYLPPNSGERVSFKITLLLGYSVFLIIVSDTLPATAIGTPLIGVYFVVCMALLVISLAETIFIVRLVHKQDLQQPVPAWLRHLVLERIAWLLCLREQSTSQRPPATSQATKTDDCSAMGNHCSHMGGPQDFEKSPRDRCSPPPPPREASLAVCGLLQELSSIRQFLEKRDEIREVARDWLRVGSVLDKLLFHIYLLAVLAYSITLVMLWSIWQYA

[5] = target: 5-hydroxytryptamine receptor 1D (Rattus norvegicus, UniProt P28565); experiment: Displacement of [3H]5OH-tryptamine rat recombinant 5HT1D receptor
Chain of 5-hydroxytryptamine receptor 1D (P28565 whole entry): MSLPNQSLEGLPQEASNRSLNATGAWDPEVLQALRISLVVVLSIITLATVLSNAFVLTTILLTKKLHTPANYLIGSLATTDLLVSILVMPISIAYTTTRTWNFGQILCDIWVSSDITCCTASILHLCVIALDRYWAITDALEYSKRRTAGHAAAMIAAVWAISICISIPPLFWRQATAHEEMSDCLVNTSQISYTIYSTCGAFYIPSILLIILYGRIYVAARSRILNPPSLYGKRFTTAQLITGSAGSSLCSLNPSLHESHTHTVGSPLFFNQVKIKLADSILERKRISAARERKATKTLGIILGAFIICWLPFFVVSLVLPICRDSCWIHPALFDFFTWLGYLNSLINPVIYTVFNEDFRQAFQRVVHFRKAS

[6] = target: 5-hydroxytryptamine receptor 7 (Homo sapiens, UniProt P34969); experiment: Displacement of [3H]LSD form human recombinant 5HT7 receptor
Chain of 5-hydroxytryptamine receptor 7 (P34969 whole entry): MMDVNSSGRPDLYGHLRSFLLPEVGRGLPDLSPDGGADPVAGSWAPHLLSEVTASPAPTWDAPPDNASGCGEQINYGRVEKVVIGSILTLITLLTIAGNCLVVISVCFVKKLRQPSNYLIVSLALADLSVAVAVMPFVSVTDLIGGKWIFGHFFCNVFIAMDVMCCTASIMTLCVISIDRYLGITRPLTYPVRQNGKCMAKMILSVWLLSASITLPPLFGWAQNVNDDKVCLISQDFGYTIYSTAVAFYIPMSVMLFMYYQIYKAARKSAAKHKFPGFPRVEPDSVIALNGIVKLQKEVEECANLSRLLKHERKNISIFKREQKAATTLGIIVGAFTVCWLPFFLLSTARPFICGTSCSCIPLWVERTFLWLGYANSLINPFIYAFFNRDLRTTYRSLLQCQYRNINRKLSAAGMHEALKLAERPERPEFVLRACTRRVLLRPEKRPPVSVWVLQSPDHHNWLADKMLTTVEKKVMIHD
How it was run: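 Membranes from sf9 cells expressing human 5-HT6 (14 µg/mL) or 5-HT7 (38 µg/mL) incubated 90 min at 27 °C with 2 nM [3H]LSD in 50 mM Tris-HCl containing 10 mM MgSO4 and 0.5 mM EDTA. Nonspecific binding defined with clozapine (10 and 250 µM).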

[7] = target: Alpha-2A adrenergic receptor (Homo sapiens, UniProt P08913); experiment: Displacement of [3H]RX821002 form human recombinant alpha2A adrenergic receptor
Chain of Alpha-2A adrenergic receptor (P08913 whole entry): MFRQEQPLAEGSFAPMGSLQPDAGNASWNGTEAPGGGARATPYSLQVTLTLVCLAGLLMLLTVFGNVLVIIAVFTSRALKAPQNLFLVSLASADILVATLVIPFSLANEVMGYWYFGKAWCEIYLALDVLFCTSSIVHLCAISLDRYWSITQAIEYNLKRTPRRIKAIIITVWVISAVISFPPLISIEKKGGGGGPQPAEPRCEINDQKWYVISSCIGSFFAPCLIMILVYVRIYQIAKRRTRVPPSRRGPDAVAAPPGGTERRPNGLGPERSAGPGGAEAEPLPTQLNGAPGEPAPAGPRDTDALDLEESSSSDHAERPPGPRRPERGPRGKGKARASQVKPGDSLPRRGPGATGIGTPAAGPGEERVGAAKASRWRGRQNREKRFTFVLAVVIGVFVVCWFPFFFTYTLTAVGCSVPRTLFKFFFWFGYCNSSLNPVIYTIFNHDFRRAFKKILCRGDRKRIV

[8] = target: 5-hydroxytryptamine receptor 4 (Cavia porcellus, UniProt O70528); experiment: Displacement of [3H]GR-113808 from 5HT4 receptor in guinea pig striatum membrane; type: cell membranes
Chain of 5-hydroxytryptamine receptor 4 (O70528 whole entry): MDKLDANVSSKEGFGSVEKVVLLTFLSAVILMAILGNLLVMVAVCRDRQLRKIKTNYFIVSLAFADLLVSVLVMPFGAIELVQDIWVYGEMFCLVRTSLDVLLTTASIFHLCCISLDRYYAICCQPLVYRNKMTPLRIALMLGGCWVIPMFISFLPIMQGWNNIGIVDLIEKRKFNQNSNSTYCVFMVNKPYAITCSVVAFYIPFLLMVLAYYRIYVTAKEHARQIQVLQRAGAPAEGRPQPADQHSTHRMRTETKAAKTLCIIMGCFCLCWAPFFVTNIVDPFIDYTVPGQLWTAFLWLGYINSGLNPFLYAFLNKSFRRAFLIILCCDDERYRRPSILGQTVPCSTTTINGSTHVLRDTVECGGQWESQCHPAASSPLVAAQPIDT
How it was run: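 Guinea pig membranes (15 µg protein/mL) incubated 30 min at 37 °C with 0.6 nM [3H]GR113808 in 50 mM HEPES, pH 7.4, with fixed test concentrations. Nonspecific binding defined with 10 µM serotonin.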

[9] = target: Alpha-2C adrenergic receptor (Homo sapiens, UniProt P18825); experiment: Displacement of [3H]RX821002 form human recombinant Alpha-2C adrenergic receptor
Chain of Alpha-2C adrenergic receptor (P18825 whole entry): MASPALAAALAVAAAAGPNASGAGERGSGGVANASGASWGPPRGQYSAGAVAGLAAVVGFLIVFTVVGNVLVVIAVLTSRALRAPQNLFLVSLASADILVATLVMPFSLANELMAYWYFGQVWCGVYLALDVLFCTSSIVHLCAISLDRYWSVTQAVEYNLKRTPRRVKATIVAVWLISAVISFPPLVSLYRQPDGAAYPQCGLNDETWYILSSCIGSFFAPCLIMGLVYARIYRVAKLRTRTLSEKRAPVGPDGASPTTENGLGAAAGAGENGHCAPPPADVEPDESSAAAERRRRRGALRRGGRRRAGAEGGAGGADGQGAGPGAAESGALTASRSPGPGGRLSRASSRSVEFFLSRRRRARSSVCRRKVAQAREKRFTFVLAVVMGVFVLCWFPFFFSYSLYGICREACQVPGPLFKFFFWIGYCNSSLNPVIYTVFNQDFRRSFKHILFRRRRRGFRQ

[10] = target: 5-hydroxytryptamine receptor 2B (Homo sapiens, UniProt P41595); experiment: Displacement of [3H]mesulergine from human recombinant 5HT2B receptor
Chain of 5-hydroxytryptamine receptor 2B (P41595 whole entry): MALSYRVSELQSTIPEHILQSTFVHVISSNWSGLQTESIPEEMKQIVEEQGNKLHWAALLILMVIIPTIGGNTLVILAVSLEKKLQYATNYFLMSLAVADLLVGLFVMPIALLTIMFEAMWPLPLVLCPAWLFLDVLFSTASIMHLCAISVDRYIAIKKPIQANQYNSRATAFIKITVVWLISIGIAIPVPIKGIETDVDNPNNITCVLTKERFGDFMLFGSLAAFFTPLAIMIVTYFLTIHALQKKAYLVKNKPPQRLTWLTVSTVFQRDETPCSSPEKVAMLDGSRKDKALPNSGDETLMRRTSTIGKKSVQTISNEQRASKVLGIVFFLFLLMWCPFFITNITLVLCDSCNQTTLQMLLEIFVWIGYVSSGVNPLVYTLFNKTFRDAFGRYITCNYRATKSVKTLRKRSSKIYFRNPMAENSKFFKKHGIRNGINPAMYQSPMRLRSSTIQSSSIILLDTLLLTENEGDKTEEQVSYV

[11] = Toxicity in ip dosed NMRI mouse; type: organism-based; conditions: in vivo
How it was run: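 Male NMRI mice (20–24 g) given ip drug in saline (10 mL/kg), groups of 4. Behavioural and neurological changes scored against controls by a standardized observation technique at 30 min, 3 h and 24 h post-dose. Approximate LD50 derived from deaths counted at 24 h.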

[12] = target: T1, 5-hydroxytryptamine receptor 3A; experiment: Antagonist activity at 5HT3 receptor in hybrid NG108-15 cells assessed as inhibition of 5HT-induced current by electrophysiology; type: functional, cell-based
How it was run: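 NG108-15 cells grown in DMEM-HG with 5% FBS and HAT, then differentiated on polylysine glass with 2% DMSO for 48 h followed by ≥24 h with 1 mM dibutyryl-cAMP. Whole-cell recording at −60 mV in HEPES saline, pH 7.3, with a CsCl/CsMeSO3 pipette solution. 5-HT 50 µM applied by gravity every 2.5 min.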

[13] = target: 5-hydroxytryptamine receptor 4 (Mus musculus) (UniProt P97288); experiment: Antagonist activity at mouse 5HT4a receptor expressed in african green monkey COS7 cells assessed as inhibition of 5HT-induced cAMP release relative to serotonin; type: functional, cell-based; parameters: scale not given: the % may be the effect or the level left; conditions: COS-7
How it was run: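 Antagonist mode on the same transfected COS-7 cells expressing mouse 5-HT4(a). Cells labelled with [3H]adenine, then incubated with 0.75 mM IBMX, 0.1 µM forskolin and test agents for 5 min at 37 °C; stopped with ice-cold 5% TCA. cAMP read as [3H]ATP→[3H]cAMP conversion after Dowex/alumina chromatography. Mean of four independent experiments.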

[14] = target: Alpha-1B adrenergic receptor (Homo sapiens, UniProt P35368); experiment: Displacement of [3H]prazosin form human recombinant Alpha-1B adrenergic receptor
Chain of Alpha-1B adrenergic receptor (P35368 whole entry): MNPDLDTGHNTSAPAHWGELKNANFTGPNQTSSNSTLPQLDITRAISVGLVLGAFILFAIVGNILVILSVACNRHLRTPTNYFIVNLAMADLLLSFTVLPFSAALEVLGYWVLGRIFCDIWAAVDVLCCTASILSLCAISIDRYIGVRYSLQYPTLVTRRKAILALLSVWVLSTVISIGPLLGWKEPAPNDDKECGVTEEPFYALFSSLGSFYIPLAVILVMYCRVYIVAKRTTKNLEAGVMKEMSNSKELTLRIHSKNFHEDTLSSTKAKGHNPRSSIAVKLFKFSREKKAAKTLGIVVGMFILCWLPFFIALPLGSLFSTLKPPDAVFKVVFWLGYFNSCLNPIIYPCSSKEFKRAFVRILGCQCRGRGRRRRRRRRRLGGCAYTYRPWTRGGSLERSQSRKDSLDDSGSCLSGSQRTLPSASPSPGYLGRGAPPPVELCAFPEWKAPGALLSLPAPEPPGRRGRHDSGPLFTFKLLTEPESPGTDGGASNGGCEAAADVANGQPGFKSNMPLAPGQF

Chain of Alpha-2B adrenergic receptor (P18089 whole entry): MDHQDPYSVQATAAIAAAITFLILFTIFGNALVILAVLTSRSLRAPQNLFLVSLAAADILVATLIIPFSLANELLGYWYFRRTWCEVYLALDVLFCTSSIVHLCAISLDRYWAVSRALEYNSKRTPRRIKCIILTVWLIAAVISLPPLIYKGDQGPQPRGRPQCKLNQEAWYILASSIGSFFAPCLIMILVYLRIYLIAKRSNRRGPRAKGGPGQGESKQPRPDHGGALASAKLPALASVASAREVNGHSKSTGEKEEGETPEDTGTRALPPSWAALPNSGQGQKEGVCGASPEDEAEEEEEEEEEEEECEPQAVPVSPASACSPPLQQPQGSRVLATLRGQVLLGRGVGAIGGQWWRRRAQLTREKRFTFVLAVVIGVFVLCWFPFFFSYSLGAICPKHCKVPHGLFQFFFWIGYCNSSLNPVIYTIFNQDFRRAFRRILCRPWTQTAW

SMILES: CCCN1CCC(COc2nc3scc(C)c3n3cccc23)CC1
- IC50 [1]: 955 nM
- Activity [2]: 20%
- Activity [3]: inactive
- IC50 [4]: 6.92 nM
- IC50 [5]: 4570 nM
- IC50 [6]: > 1000 nM
- IC50 [7]: 891 nM
- Ki [8]: 1.74 nM
- IC50 [9]: 741 nM
- IC50 [10]: 282 nM
- LD50 [11]: 200 mg/kg
- IC50 [12]: 385 nM
- Activity [13]: 80%
- IC50 [14]: 145 nM
